Reference: ChEMBL document CHEMBL3526093, “Oxidative ipso substitution of 2,4-difluoro-benzylphthalazines: identification of a rare stable quinone methide and subsequent GSH conjugate” (Drug Metab Dispos, 2012)

Legend:
[1] = Half life under physiological conditions; type: ADME
Cytochrome P450 1A2 = target: T1, Cytochrome P450 1A2 (Homo sapiens, UniProt P05177); assay: Drug metabolism assessed as human CYP1A2-mediated quinone methide metabolite formation at 10 uM by LC/MS method; type: ADME; conditions: recombinant enzyme
T1 sequence (P05177 whole entry): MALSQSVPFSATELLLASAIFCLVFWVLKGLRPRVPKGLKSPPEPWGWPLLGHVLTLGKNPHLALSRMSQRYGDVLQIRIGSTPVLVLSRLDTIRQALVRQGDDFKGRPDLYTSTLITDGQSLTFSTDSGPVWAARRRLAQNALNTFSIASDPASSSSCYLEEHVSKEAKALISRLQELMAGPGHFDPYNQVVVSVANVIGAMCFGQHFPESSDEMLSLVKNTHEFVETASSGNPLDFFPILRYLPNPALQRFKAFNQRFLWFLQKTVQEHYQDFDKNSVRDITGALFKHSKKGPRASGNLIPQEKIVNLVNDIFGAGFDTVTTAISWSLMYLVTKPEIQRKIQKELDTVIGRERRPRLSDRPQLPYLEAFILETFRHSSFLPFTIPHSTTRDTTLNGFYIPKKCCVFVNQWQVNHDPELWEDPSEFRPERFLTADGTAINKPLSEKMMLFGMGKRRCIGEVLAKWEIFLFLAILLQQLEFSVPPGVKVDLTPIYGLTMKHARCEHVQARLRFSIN
Method in brief: (§1)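 Recombinant human P450 Supersomes (100 pmol/ml enzyme) in 0.1 M KH2PO4 pH 7.4 with 5 mM MgCl2 and substrate, prewarmed 2 min at 37°C. NADPH (2 mM) started the reaction, with GSH (5 mM) added 3 min later. Controls lacked GSH or NADPH. Aliquots at 0, 0.5 and 1 h were stopped in ice-cold acetonitrile, spun, and supernatants run on LC/MSn.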

Cytochrome P450 2C19 = Cytochrome P450 2C19 (Homo sapiens, UniProt P33261); assay: Drug metabolism assessed as human CYP2C19-mediated quinone methide metabolite formation at 10 uM by LC/MS method; type: ADME; conditions: recombinant enzyme; method in brief: as §1
Cytochrome P450 2D6 = Cytochrome P450 2D6 (Homo sapiens, UniProt P10635); assay: Drug metabolism assessed as human CYP2D6-mediated quinone methide metabolite formation at 10 uM by LC/MS method; type: ADME; conditions: recombinant enzyme; method in brief: as §1
Cytochrome P450 3A4 [2] = target: T2, Cytochrome P450 3A4 (Homo sapiens, UniProt P08684); assay: Drug metabolism assessed as human CYP3A4-mediated quinone methide metabolite formation at 10 uM by LC/MS method; type: ADME; conditions: recombinant enzyme; method in brief: as §1
Cytochrome P450 2E1 = Cytochrome P450 2E1 (Homo sapiens, UniProt P05181); assay: Drug metabolism assessed as human CYP2E1-mediated quinone methide metabolite formation at 10 uM by LC/MS method; type: ADME; conditions: recombinant enzyme; method in brief: as §1
Cytochrome P450 2C9 = Cytochrome P450 2C9 (Homo sapiens, UniProt P11712); assay: Drug metabolism assessed as human CYP2C9-mediated quinone methide metabolite formation at 10 uM by LC/MS method; type: ADME; conditions: recombinant enzyme; method in brief: as §1
Liver microsome [3] = assay: Drug metabolism in human liver microsomes assessed as quinone methide metabolite formation at 10 uM by LC/MS method; type: ADME
Method in brief: (§2)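 Pooled human liver microsomes (1 mg/ml protein) in 0.1 M KH2PO4 pH 7.4 with 5 mM MgCl2 and substrate, prewarmed 2 min at 37°C with shaking. Started with 2 mM NADPH, then 5 mM GSH added 3 min later. Controls omitted GSH or NADPH. Samples at 0, 0.5 and 1 h quenched in ice-cold acetonitrile, centrifuged, supernatant analysed by positive-ion ESI LC/MSn.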

[4] = Retention time of the compound by LC/MS method; type: physicochemical
Method in brief: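 Reversed-phase C18 column (2.1 × 150 mm), 20 µl injection, 0.25 ml/min. A: 10 mM ammonium formate/0.1% formic acid in water. B: acetonitrile/0.1% formic acid. Gradient held at 10% B for 5 min, then to 90% B over 24 min, back to 10% B over 2 min, held 3 min (35 min run). Positive-ion electrospray detection.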

Cytochrome P450 3A4 [5] = target: T2, Cytochrome P450 3A4; assay: Drug metabolism assessed as human CYP3A4-mediated compound formation using 10 uM [2-(6-(4-(4-(2,4-difluorobenzyl)phthalazin-1-yl)piperazin-1-yl)pyridin-3-yl)propan-2-ol] by LC/MS method; type: ADME; conditions: recombinant enzyme; method in brief: as §1
Liver microsome [6] = assay: Drug level in human liver microsomes treated with 10 uM [2-(6-(4-(4-(2,4-difluorobenzyl)phthalazin-1-yl)piperazin-1-yl)pyridin-3-yl)propan-2-ol] by LC/MS method; type: ADME; method in brief: as §2

T2 sequence (P08684 whole entry): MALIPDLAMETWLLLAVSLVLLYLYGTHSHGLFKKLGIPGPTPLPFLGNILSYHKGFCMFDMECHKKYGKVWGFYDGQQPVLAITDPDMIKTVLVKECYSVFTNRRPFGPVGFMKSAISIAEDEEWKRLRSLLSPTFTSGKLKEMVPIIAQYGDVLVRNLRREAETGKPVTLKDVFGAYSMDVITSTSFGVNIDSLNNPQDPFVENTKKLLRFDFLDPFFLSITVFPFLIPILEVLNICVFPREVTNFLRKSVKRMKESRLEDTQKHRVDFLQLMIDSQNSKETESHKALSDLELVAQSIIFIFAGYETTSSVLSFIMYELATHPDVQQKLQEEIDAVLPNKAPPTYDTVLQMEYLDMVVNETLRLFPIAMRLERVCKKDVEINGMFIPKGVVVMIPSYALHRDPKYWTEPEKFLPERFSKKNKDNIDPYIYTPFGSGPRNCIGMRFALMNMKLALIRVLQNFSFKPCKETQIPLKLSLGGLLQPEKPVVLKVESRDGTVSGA
Chain of Cytochrome P450 2C9 (P11712 whole entry): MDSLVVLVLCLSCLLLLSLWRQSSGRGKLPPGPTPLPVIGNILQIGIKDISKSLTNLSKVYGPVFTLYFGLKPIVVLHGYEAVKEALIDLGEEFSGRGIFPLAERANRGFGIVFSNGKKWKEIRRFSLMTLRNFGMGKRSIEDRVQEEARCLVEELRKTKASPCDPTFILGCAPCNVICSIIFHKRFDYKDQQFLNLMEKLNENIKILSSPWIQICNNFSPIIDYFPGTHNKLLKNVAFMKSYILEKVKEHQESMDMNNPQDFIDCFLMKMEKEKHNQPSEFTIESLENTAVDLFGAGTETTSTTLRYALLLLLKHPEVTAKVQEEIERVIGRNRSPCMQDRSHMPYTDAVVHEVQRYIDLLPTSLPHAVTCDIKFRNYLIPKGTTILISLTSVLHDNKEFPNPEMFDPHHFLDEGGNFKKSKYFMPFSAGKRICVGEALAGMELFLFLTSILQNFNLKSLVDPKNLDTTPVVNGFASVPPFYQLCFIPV
Chain of Cytochrome P450 2E1 (P05181 whole entry): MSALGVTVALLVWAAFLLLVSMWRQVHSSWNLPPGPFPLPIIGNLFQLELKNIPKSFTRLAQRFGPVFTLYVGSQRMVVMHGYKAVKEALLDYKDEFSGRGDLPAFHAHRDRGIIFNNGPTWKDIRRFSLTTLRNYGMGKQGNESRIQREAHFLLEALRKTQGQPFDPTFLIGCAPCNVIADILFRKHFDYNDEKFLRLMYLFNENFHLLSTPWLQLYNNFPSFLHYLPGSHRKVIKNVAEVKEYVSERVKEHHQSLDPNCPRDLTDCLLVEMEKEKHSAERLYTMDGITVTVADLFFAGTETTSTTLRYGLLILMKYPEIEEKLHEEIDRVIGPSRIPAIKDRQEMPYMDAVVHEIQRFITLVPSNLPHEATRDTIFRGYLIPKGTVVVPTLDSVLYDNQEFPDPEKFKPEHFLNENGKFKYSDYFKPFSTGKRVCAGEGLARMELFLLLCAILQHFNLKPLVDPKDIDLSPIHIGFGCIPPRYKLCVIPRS
Chain of Cytochrome P450 2C19 (P33261 whole entry): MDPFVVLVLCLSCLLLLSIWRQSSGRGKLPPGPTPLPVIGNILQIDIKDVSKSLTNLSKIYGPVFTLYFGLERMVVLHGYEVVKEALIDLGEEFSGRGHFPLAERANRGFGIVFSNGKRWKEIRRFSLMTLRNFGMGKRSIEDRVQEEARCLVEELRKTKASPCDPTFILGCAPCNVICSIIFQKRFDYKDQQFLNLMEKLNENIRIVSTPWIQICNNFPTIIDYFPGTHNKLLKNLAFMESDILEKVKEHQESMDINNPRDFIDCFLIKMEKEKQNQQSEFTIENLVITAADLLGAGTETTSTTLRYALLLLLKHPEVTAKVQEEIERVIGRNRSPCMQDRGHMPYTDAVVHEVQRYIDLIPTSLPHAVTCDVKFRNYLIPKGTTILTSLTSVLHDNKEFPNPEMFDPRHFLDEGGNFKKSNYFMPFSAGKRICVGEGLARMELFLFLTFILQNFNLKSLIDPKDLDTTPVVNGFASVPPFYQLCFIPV
Chain of Cytochrome P450 2D6 (P10635 whole entry): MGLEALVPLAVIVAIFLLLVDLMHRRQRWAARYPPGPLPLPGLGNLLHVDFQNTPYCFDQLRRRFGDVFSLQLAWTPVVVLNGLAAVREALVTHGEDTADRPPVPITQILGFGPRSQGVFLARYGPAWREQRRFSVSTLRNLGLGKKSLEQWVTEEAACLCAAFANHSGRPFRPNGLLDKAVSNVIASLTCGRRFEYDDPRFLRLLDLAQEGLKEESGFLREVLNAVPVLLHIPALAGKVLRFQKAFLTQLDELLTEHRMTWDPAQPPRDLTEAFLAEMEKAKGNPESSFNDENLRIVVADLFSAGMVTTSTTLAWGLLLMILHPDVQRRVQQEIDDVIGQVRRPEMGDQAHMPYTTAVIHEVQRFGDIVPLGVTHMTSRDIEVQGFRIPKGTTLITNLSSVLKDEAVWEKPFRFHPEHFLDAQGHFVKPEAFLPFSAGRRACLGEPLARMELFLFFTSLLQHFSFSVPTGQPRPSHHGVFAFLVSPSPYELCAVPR

SMILES	half-life [1]	Retention_time [4]	Drug metabolism (Cytochrome P450 3A4 [5])	Drug metabolism (Liver microsome [6])	further results
C/C=C(/C(=C1C=CC(=O)C=C1)c1ccc(OCCN(C)C)cc1)c1ccccc1	3 h				
CC(C)(O)c1ccc(N2CCN(c3nnc(/C=C4\C=CC(=O)C=C4F)c4ccccc34)CC2)nc1		17.46 min	metabolite_detected	metabolite_detected	
C/C=C(/C(=C1C=CC(=O)C=C1)c1ccccc1)c1ccccc1	4 h				

Now from value to compound, other results behind:

half-life [1]	Retention_time [4]	Drug metabolism (Cytochrome P450 3A4 [5])	Drug metabolism (Liver microsome [6])	SMILES	further results
	14.8 min			CC(C)(O)c1ccc(N2CCN(c3nnc(Cc4ccc(F)cc4F)c4ccccc34)CC2)nc1	Drug metabolism (Cytochrome P450 1A2): metabolite_not_detected; Drug metabolism (Cytochrome P450 2C19): metabolite_not_detected; Drug metabolism (Cytochrome P450 2D6): metabolite_not_detected; Drug metabolism (Cytochrome P450 3A4 [2]): metabolite_detected; Drug metabolism (Cytochrome P450 2E1): metabolite_not_detected; Drug metabolism (Cytochrome P450 2C9): metabolite_not_detected; Drug metabolism (Liver microsome [3]): metabolite_detected
	9.92 min	metabolite_detected	metabolite_detected	CC(C)(O)c1ccc(N2CCN(c3nnc(Cc4cc(SC[C@H](NC(=O)CC[C@H](N)C(=O)O)C(=O)NCC(=O)O)c(O)cc4F)c4ccccc34)CC2)nc1	
